In ChEMBL document CHEMBL4138168, “Design and synthesis of novel thiobarbituric acid derivatives targeting both wild-type and BRAF-mutated melanoma cells” (Eur J Med Chem, 2018) one finds IC50 data, which are given here for 22 compounds.

Assay type in all cases: functional, cell-based
In assay [1] the test system is UACC-903. The assay is described as follows: Cytotoxicity against human UACC-903 cells assessed as cell viability at 25 uM after 48 hrs by MTT assay relative to control. Particulars: UACC-903, 48 h. The essentials: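 MCF10A normal breast epithelial cells were kept in MEGM mammary epithelial medium; the cancer lines were in DMEM with 10% FBS, 37 °C. OD at 570 nm with 630 nm background, expressed relative to control.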

Assay [2] has as its system CHL-1. The assay is described as follows: Antiproliferative activity against human CHL-1 cells harboring wild type BRAF after 72 hrs by MTT assay. Particulars: CHL-1, 72 h. Put shortly:
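Cells (CHL-1) cultured in DMEM with 10% FBS at 37 °C and treated with compound for 72 h. Viability measured by MTT uptake: 3 h with MTT, DMSO solubilisation, absorbance at 570 nm with 630 nm background subtraction. IC50 taken as the mean of triplicates from at least two independent experiments.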

Assay [3] relates to MDA-MB-231. The assay is described as follows: Antiproliferative activity against ER/PR/HER2 deficient human MDA-MB-231 cells after 48 hrs by MTT assay. Particulars: MDA-MB-231, 48 h. Put shortly: (§1)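 3,000 cells per well, grown at 37 °C (DMEM with 10% FBS and penicillin/streptomycin; HCT116 in McCoy's 5A). Cells exposed in triplicate to 0.5–25 μM compound for 48 h. MTT (5 mg/mL PBS stock) added for 3 h, formazan dissolved in DMSO, OD read at 570 nm minus 630 nm background. IC50 from non-linear regression of two independent experiments.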

Assay [4] deals with PANC-1. The assay is described as follows: Antiproliferative activity against human PANC1 cells after 48 hrs by MTT assay. Particulars: PANC-1, 48 h. Put shortly:
as §1

Assay [5] deals with MCF7. The assay is described as follows: Antiproliferative activity against human MCF7 cells expressing ER/PR/HER2 after 48 hrs by MTT assay. To be noted: MCF7, 48 h. The essentials:
as §1

Assay [6] concerns HCT-116. The assay is described as follows: Antiproliferative activity against human HCT116 cells after 48 hrs by MTT assay. Particulars: HCT-116, 48 h. Put shortly: as §1

Regarding `CCN1C(=O)/C(=C\C=C\c2ccco2)C(=O)NC1=S`, the figures for the IC50 in assay [1] and in assay [2] were 16.2 µM and 13.9 µM, respectively.

As to `C=CCN1C(=O)/C(=C\C=C\c2cccs2)C(=O)NC1=S`, the figures for the IC50 in assay [1] and in assay [2] were 6.7 µM and 7.5 µM, respectively.

Consider `CN1C(=O)/C(=C\C=C\c2cccs2)C(=O)NC1=S`, for which the IC50 amounted to 5.5 µM in assay [1]; 8.6 µM in assay [3]; 21 µM in assay [4]; 4.7 µM in assay [2]; 23.5 µM in assay [5]; 18.2 µM in assay [6].

In the case of `CCN1C(=O)/C(=C/C=C/c2cccc3ccccc23)C(=O)NC1=S`, the IC50 in assay [1] came to 23.4 µM.

Regarding `O=C1NC(=[Se])NC(=O)C1=C/C=C/c1ccccc1`, the figures for the IC50 in assay [1] and in assay [2] were 13.6 µM and 9.4 µM, respectively.

With `O=C1NC(=S)NC(=O)C1=C/C=C/c1cccnc1`, the IC50 in assay [1] stood at 18.4 µM.

Regarding `CCN1C(=O)\C(=C/C=C/C=C/c2ccco2)C(=O)NC1=S`, in assay [1], the IC50 came to 7.6 µM.

`C=CCN1C(=O)/C(=C\C=C\c2ccco2)C(=O)N(CC)C1=S`: the IC50 in assay [1] was 14.5 µM; in assay [2] it was 18.9 µM.

In the case of `O=C1NC(=S)NC(=O)C1=C/C=C/c1cccc2ccccc12`, the IC50 in assay [1] came to 4.2 µM; in assay [3], 4.5 µM; in assay [4], 7.9 µM; in assay [6], 3.6 µM.

Consider `O=C1NC(=[Se])NC(=O)C1=C/C=C/c1ccco1`, for which the IC50 in assay [1] stood at 2.3 µM; in assay [2] it was 9.7 µM.

For the compound `CCN1C(=O)C(=C/C=C/c2ccco2)C(=O)N(CC)C1=S`, the IC50 in assay [1] was 18.8 µM; in assay [2], 8.6 µM.

Consider `C=CCN1C(=O)C(=C/C=C/c2ccccc2)C(=O)N(CC=C)C1=S`, for which the IC50 turned out to be 18.1 µM in assay [1] and 8.1 µM in assay [2].

For `CCN1C(=O)/C(=C\C=C\c2ccccc2)C(=O)NC1=S`, the IC50 in assay [1] turned out to be 8 µM; in assay [2], 6.2 µM.

Consider `O=C1NC(=S)NC(=O)C1=C/C=C/c1ccccc1`, for which the values for the half-maximal inhibitory concentration (IC50) in assay [1] and in assay [2] were 9.1 µM and 10.6 µM, respectively.

Take `C=CCN1C(=O)C(=C/C=C/c2ccco2)C(=O)N(CC=C)C1=S`: the IC50 in assay [1] was determined as 17.6 µM; in assay [2] it was 8 µM.

In the case of `C=CCN1C(=O)/C(=C\C=C\c2cccs2)C(=O)N(CC)C1=S`, in assay [1], the IC50 amounted to 6.1 µM.

As for `O=C1NC(=S)NC(=O)C1=C/C=C/c1ccco1`, the IC50 was 8 µM in assay [1]; 16.5 µM in assay [3]; 24.4 µM in assay [4]; 8.5 µM in assay [2]; 27.9 µM in assay [5]; 20.1 µM in assay [6].

Take `CCN1C(=O)C(=C/C=C/c2ccccc2)C(=O)N(CC)C1=S`: the IC50 is 15.2 µM in assay [1] and 8.8 µM in assay [2].

With `O=C1NC(=S)NC(=O)C1=C/C=C/C=C/c1ccccc1`, the IC50 in assay [1] was 6.5 µM.

Turning to `CCN1C(=O)/C(=C\C=C\c2cccs2)C(=O)NC1=S`, the IC50 was 4.6 µM in assay [1]; 8.5 µM in assay [3]; 20.5 µM in assay [4]; 24 µM in assay [5]; 8.3 µM in assay [6].

Regarding `C=CCN1C(=O)/C(=C\C=C\c2ccccc2)C(=O)N(CC)C1=S`, in assay [1], the IC50 turned out to be 21 µM.

With `O=C1NC(=[Se])NC(=O)C1=C/C=C/c1cccs1`, the IC50 in assay [1] was determined as 7.8 µM; in assay [2], 6.3 µM.
